From ChEMBL document CHEMBL2331117 (J Med Chem, 2013)
≈ marks a conversion by molar mass, not a printed value.

Key:
Mus musculus [1] = assay: In vivo inhibition of mTORC1-mediated phosphorylation of p70S6K at […] in human PC3 cells xenografted into athymic nude mouse at 100 mg/kg, po after 32 hrs by Western blotting analysis relative to control; assay type: functional; conditions: PC-3, 32 h
How it was run: (§1)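 PC-3 cells grown in DMEM with 20% FBS were implanted subcutaneously at 3 × 10^6 cells in ice-cold HBSS into the hindflank of 5−8 week old male nude mice. At tumor size 200−500 mg, mice received a single oral dose of 100 mg/kg. Plasma and tumors were collected at 1, 4, 8, 16, 24 and 32 h. Tumor lysates from each group (n = 5) were pooled. Phospho-proteins were quantified by Western blot and normalized to α-tubulin.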

Mus musculus [2] = assay: In vivo inhibition of mTORC1-mediated phosphorylation of p70S6K at […] in human MCF7 cells xenografted into athymic nude mouse at 100 mg/kg, po after 24 hrs by Western blotting analysis relative to control; assay type: functional; conditions: MCF7, 24 h
How it was run: (§2)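 MCF-7 cells (DMEM, 10% FBS) were implanted subcutaneously at 5 × 10^6 cells in 50% cold HBSS/50% growth-factor-reduced matrigel into the hindflank of 5−8 week old female nude mice. At tumor size 40−150 mg, mice received a single oral dose of 100 mg/kg. Tumor lysates were pooled per group. Phospho-AKT (S473, T308), p70S6K (T389), S6 (S240/244) and 4E-BP1 (T37/46) were measured by Western blot normalized to α-tubulin.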

Mus musculus [3] = assay: In vivo inhibition of mTORC1-mediated phosphorylation of 4EBP1 at ([…]) in human MCF7 cells xenografted into athymic nude mouse at 100 mg/kg, po after 32 hrs by Western blotting analysis relative to control; assay type: functional; conditions: MCF7, 32 h
[4] = target: Vascular endothelial growth factor receptor 2 (Homo sapiens, UniProt P35968); assay: Inhibition of KDR (unknown origin)
Vascular endothelial growth factor receptor 2, sequence (P35968 whole entry, canonical isoform): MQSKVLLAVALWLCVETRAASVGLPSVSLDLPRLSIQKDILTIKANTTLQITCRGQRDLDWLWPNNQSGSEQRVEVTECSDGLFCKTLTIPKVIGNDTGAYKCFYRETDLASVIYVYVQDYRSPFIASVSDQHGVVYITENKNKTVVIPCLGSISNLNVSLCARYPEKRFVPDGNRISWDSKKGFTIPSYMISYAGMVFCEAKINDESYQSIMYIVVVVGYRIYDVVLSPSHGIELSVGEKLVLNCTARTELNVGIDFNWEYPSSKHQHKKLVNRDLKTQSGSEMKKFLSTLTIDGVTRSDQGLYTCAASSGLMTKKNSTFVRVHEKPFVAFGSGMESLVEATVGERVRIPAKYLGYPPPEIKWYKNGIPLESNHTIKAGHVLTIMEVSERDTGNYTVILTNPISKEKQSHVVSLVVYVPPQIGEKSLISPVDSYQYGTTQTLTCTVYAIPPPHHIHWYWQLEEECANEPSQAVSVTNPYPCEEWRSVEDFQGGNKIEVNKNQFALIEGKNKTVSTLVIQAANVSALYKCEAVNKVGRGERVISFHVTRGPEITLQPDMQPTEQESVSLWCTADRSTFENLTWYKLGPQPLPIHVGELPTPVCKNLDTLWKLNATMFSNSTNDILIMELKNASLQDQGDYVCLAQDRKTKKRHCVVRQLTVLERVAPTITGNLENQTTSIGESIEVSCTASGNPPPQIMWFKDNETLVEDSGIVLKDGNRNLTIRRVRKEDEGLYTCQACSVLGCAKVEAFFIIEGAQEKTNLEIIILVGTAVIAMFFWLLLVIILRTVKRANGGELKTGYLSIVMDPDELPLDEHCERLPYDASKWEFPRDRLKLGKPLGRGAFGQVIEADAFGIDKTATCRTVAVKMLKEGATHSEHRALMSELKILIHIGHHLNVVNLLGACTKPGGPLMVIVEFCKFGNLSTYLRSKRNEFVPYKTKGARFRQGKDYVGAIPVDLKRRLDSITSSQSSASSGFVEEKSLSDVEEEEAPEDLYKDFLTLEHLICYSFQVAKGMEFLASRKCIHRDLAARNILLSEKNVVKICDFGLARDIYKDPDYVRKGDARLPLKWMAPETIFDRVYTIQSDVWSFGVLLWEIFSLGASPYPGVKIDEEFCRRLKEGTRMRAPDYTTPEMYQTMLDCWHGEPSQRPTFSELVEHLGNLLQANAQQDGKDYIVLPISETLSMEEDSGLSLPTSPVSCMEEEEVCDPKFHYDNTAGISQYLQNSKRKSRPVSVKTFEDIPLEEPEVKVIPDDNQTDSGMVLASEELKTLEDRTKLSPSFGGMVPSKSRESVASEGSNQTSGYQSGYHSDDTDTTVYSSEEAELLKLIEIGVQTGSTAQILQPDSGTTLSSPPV

[5] = target: Phosphatidylinositol 4,5-bisphosphate 3-kinase catalytic subunit alpha isoform (Homo sapiens, UniProt P42336); assay: Inhibition of PI3Kalpha (unknown origin) using PIP2 as substrate after 2 hrs by luminescence assay
Phosphatidylinositol 4,5-bisphosphate 3-kinase catalytic subunit alpha isoform, sequence (P42336 whole entry, canonical isoform): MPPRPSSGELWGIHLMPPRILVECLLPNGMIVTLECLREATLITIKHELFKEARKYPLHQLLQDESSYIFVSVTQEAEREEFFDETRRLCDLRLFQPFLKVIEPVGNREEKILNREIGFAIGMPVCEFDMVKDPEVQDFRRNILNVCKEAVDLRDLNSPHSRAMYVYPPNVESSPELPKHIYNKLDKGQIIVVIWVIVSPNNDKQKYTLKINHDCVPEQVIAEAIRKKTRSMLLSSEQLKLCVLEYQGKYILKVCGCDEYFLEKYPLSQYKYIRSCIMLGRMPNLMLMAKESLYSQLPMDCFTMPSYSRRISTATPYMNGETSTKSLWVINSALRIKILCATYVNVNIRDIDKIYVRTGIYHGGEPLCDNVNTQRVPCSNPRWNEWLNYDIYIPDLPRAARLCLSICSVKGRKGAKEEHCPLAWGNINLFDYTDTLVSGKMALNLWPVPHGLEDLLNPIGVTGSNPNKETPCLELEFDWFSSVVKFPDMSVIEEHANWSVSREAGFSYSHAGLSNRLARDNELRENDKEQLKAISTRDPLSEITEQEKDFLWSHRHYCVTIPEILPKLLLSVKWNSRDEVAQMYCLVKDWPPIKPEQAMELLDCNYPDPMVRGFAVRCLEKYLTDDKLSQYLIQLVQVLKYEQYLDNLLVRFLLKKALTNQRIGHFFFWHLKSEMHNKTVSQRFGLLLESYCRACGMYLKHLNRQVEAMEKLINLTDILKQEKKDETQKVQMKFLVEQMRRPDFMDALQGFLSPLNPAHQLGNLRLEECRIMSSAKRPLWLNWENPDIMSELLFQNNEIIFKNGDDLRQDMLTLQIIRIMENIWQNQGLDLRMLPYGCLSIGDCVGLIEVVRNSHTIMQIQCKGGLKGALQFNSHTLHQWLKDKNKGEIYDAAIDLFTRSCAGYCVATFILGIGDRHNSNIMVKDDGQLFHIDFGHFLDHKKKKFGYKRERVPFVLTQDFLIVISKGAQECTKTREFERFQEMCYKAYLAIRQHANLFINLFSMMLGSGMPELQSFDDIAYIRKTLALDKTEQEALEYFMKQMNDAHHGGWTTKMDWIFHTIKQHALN

Cytochrome P450 2C8 = target: T1, Cytochrome P450 2C8 (Homo sapiens, UniProt P10632); assay: Inhibition of CYP2C8 (unknown origin); assay type: ADME
T1 sequence (P10632 whole entry): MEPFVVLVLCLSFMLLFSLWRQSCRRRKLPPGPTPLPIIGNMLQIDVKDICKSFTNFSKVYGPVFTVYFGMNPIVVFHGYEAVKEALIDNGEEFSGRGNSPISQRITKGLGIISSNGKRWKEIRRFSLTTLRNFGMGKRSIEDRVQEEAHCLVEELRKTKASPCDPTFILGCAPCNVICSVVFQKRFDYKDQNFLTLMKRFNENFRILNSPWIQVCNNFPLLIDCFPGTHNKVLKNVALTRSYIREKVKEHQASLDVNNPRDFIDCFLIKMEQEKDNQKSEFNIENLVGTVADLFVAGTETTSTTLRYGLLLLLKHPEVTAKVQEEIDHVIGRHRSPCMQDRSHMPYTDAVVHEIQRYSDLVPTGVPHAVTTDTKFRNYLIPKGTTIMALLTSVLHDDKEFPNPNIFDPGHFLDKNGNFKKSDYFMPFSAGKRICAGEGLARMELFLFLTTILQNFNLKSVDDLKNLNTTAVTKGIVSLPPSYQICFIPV

Mus musculus [6] = assay: In vivo inhibition of mTORC1-mediated phosphorylation of pS6 at (serine 240/244) in human PC3 cells xenografted into athymic nude mouse at 100 mg/kg, po after 16 hrs by Western blotting analysis relative to control; assay type: functional; conditions: PC-3, 16 h; how it was run: as §1
[7] = Drug uptake in tumor of athymic mouse xenografted with human PC3 cells at 100 mg/kg, po after 24 hrs; assay type: ADME, organism-based, Neoplasm, PC-3; parameters: dose 100 mg/kg, route oral; conditions: read-out: Drug uptake
How it was run: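 PC-3 cells (3 × 10⁶, passages 10–14, in ice-cold HBSS) were implanted sc in 5–8 week old male nude mice. Tumors of 200–500 mg received a single oral 100 mg/kg dose. Plasma and tumor were collected at 1, 4, 8, 16, 24 and 32 h and homogenized in buffer. Lysates were pooled per group (n = 5), and phospho-proteins were measured by Western blot normalized to α-tubulin.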

[8] = Tmax in cynomolgus monkey at 3 mg/kg, po; assay type: ADME, organism-based, Macaca fascicularis; parameters: dose 3 mg/kg, route oral; conditions: in vivo
[9] = Cmax in CD rat at 3 mg/kg, iv; assay type: ADME, organism-based; parameters: dose 3 mg/kg, route intravenous; conditions: in vivo
How it was run: (§3)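 Single-dose PK: female athymic nude mice (10 mg/kg), female CD rats and male beagle dogs (3 mg/kg), male cynomolgus monkeys (3 mg/kg), given iv and by oral gavage. Solution in EPW (5% ethanol/45% PEG400/water), with 1:2 HCl (m/m) for mouse, rat and dog and 1:1.5 HCl (m/m) for monkey. Plasma levels followed over 24 h.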

Mus musculus [10] = assay: In vivo inhibition of mTORC1-mediated phosphorylation of 4EBP1 at ([…]) in human PC3 cells xenografted into athymic nude mouse at 100 mg/kg, po after 16 hrs by Western blotting analysis relative to control; assay type: functional; conditions: PC-3, 16 h; how it was run: as §1
[11] = AUC (0 to infinity) in athymic nude mouse at 10 mg/kg, iv; assay type: ADME, organism-based; parameters: time infinity, dose 10 mg/kg, route intravenous; conditions: plasma; how it was run: as §3
[12] = Plasma concentration in mouse at 100 mg/kg, po after 1 hr; assay type: ADME, organism-based; parameters: dose 100 mg/kg, route oral
Mus musculus [13] = assay: In vivo inhibition of mTORC1-mediated phosphorylation of 4EBP1 at ([…]) in human MCF7 cells xenografted into athymic nude mouse at 100 mg/kg, po after 4 hrs by Western blotting analysis relative to control; assay type: functional; conditions: MCF7, 4 h; how it was run: as §2
CDK3/cyclin E = CDK3/cyclin E (Homo sapiens, UniProt O96020+P24864+Q00526); assay: Inhibition of CDK3/Cyclin E (unknown origin); assay type: protein-complex assay
CDK3/cyclin E, sequence (P24864 whole entry): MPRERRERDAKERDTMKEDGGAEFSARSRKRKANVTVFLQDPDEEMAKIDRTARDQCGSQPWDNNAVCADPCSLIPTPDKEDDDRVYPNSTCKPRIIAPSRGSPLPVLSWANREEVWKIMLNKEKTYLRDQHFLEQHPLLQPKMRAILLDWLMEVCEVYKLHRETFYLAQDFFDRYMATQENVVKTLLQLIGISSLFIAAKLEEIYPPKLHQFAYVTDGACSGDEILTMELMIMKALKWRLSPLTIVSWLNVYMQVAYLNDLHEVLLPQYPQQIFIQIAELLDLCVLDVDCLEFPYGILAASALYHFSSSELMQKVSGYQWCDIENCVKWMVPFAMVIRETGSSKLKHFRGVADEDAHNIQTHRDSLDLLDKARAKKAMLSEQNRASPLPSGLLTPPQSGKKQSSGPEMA
CDK3/cyclin E, sequence (O96020 whole entry): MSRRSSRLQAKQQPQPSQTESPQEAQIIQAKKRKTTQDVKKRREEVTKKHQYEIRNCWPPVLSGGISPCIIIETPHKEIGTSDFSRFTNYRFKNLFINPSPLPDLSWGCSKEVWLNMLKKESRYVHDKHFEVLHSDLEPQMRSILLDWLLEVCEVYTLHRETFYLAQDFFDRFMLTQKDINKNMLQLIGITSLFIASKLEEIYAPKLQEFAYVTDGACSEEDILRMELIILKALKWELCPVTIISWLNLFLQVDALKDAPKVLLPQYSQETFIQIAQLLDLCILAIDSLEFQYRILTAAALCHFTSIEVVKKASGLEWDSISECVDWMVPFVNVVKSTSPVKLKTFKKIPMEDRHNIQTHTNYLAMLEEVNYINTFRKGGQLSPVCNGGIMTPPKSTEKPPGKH
CDK3/cyclin E, sequence (Q00526 whole entry): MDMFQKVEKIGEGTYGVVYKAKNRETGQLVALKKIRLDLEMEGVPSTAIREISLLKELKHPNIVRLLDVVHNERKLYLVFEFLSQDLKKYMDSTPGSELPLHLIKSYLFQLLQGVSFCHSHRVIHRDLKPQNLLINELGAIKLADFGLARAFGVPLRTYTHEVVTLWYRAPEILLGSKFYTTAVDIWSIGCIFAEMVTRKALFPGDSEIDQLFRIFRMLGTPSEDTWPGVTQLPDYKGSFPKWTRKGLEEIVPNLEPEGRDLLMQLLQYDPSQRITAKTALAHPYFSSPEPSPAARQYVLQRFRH

[14] = AUC (0 to infinity) in athymic nude mouse at 10 mg/kg, po; assay type: ADME, organism-based; parameters: dose 10 mg/kg, route oral, time infinity; conditions: plasma; how it was run: as §3
MCF7 = assay: Antitumor activity against human MCF7 cells xenografted in athymic nude mouse at 50 mg/kg, po qd for 14 days relative to control; assay type: functional
How it was run: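 Female athymic nude (NCr) mice, 5–8 weeks old, bearing subcutaneous MCF-7 tumors staged at 100–200 mg. Compound given orally qd for 14 days at 50 or 100 mg/kg as a solution/fine suspension in water with a 1:1 molar ratio of 1 N HCl. Caliper tumor mass = length × width²/2, measured twice weekly; body mass recorded daily.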

[15] = Tmax in CD rat at 3 mg/kg, po; assay type: ADME, organism-based; parameters: dose 3 mg/kg, route oral; conditions: in vivo
Mus musculus [16] = assay: In vivo inhibition of mTORC2-mediated phosphorylation of AKT at serine 473 in human MCF7 cells xenografted into athymic nude mouse at 100 mg/kg, po after 8 hrs by Western blotting analysis relative to control; assay type: functional; conditions: MCF7, 8 h; how it was run: as §2
[17] = target: Phosphatidylinositol 4,5-bisphosphate 3-kinase catalytic subunit delta isoform (Homo sapiens, UniProt O00329); assay: Inhibition of PI3Kdelta (unknown origin)
Phosphatidylinositol 4,5-bisphosphate 3-kinase catalytic subunit delta isoform, sequence (O00329 whole entry, canonical isoform): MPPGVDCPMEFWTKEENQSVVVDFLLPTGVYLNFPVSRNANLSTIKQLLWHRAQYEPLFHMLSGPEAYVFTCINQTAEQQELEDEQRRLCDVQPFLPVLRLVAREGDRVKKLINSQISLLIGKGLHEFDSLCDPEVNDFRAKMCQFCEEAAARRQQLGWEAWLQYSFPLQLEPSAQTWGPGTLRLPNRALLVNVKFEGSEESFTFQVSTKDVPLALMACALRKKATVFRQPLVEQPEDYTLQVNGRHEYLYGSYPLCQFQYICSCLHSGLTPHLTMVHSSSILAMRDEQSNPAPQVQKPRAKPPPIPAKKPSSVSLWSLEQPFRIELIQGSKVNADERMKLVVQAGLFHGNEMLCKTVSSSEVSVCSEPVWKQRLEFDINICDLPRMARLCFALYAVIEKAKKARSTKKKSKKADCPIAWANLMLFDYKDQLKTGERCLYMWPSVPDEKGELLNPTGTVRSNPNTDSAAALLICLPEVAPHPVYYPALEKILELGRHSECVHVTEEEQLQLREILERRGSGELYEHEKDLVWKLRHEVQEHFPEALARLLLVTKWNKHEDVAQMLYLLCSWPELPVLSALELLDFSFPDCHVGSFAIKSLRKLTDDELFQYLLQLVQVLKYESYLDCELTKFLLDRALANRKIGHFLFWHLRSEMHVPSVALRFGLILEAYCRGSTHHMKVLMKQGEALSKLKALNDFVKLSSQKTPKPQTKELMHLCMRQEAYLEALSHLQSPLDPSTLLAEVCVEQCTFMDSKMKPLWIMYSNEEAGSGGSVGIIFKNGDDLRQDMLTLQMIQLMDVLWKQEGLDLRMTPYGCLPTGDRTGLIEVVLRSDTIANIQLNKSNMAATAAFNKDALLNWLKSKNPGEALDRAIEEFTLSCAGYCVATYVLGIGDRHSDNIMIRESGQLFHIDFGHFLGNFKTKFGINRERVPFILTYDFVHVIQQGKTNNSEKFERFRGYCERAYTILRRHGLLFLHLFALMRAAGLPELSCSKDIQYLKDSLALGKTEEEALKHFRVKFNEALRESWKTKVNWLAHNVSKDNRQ

[18] = Apparent permeability across MDCK cells; assay type: ADME, cell-based, Canis lupus familiaris; conditions: dog
Mus musculus [19] = assay: In vivo inhibition of mTORC1-mediated phosphorylation of 4EBP1 at ([…]) in human MCF7 cells xenografted into athymic nude mouse at 100 mg/kg, po after 24 hrs by Western blotting analysis relative to control; assay type: functional; conditions: MCF7, 24 h
[20] = Kinetic solubility of the compound; assay type: physicochemical; conditions: read-out: Kinetic_solubility

IC50 [4]: > 3.5 µM
IC50 [5]: > 3 µM
INH (Cytochrome P450 2C8): > 20 µM
concentration at 24 h [7]: 0.11 µM
Tmax [8]: 2 h
Cmax [9]: 4.12 µM
AUC(0-inf) [11]: 8 µM·h
concentration at 1 h [12]: 22 µM
IC50 (CDK3/cyclin E): > 10 µM
AUC(0-inf) [14]: 2.51 µM·h
Tmax [15]: 0.5 h
IC50 [17]: > 5 µM
Papp [18]: 15.1 ×10⁻⁶ cm/s
solubility kinetic [20]: 232 µM (≈ 106 µg/mL)
Compound: Cc1c(C(=O)N2CCOc3ccc(-c4ccc(N)nc4)cc3C2)ccc(S(C)(=O)=O)c1F
inhibition in vivo at 100 mg/kg (Mus musculus [1]): -12%
inhibition in vivo at 100 mg/kg (Mus musculus [2]): -19%
inhibition in vivo at 100 mg/kg (Mus musculus [3]): 3%
inhibition in vivo at 100 mg/kg (Mus musculus [6]): 71%
inhibition in vivo at 100 mg/kg (Mus musculus [10]): 51%
inhibition in vivo at 100 mg/kg (Mus musculus [13]): 85%
Activity (MCF7): 22%
inhibition in vivo at 100 mg/kg (Mus musculus [16]): 89%
inhibition in vivo at 100 mg/kg (Mus musculus [19]): -17%
